Results as given in ChEMBL document CHEMBL4732104, “Discovery of bardoxolone derivatives as novel orally active necroptosis inhibitors” (Eur J Med Chem, 2021).
Calls of active or inactive are those of the source. The calls are words filed in the database; no cut-off is given here.

What was measured:
[1] = target: Heat shock protein HSP90 (Homo sapiens) (UniProt P07900+P08238); assay: Inhibition of HSP90 in TNFalpha/SM-164/Z-VAD-fmk (TSZ)-induced human HT-29 cells assessed as reduction in RIPK1-RIPK3 necrosome formation at 10 uM measured after 6 hrs by Western blot analysis; assay type: cell-based
Method in brief: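 HT-29 cells given agent (10 μM) or DMSO for 6 h under TSZ. Lysed in NP-40 buffer with PMSF, protease inhibitors, β-glycerophosphate, NaF and Na3VO4. Anti-RIPK1 immunoprecipitation overnight at 4 °C, protein A/G capture overnight. Eluates boiled in SDS buffer and resolved on 10% gels for immunoblot.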

Mus musculus [2] = assay: Protection against TNFalpha-induced C57BL/6J mouse model of systemic inflammatory response syndrome assessed as survival at 20 mg/kg, ig administered via gavage 2 hrs prior to TNFalpha stimulation and measured after 10 to 60 mins relative to control; assay type: functional; details: po, time 2-3 hrs
Method in brief: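 Female C57BL/6 J mice, 6–8 weeks, fasted overnight, n=11 per group. Compound suspended in 0.5% CMC-Na, by oral gavage 2 h before mTNF-α 250 µg/kg i.v.; z-VAD-fmk 200 µg i.p. 15 min before and 75 µg 1 h after TNF. Survival and body temperature monitored.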

Mus musculus [3] = assay: Protection against TNFalpha-induced C57BL/6J mouse model of systemic inflammatory response syndrome assessed as reduction in IL1beta level at 20 mg/kg, ig administered via gavage 2 hrs prior to TNFalpha stimulation and measured after 6 hrs by ELISA; assay type: functional, organism-based; details: time 8.0 hrs
Method in brief: (§1)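 Female C57BL/6J mice, 6–8 weeks, fasted overnight, n=11 per group. Agent suspended in 0.5% CMC-Na, given by oral gavage 2 h before i.v. mTNF-α (250 µg/kg in PBS). z-VAD-fmk i.p. 200 µg 15 min before and 75 µg 1 h after. Serum IL-1β and IL-6 measured by ELISA at 6 h.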

Mus musculus [4] = assay: Protection against TNFalpha-induced C57BL/6J mouse model of systemic inflammatory response syndrome assessed as reduction in IL6 level at 20 mg/kg, ig administered via gavage 2 hrs prior to TNFalpha stimulation and measured after 6 hrs by ELISA; assay type: functional, organism-based; details: time 8.0 hrs; method in brief: as §1
Rattus norvegicus = assay: Neuroprotective activity in middle cerebral artery occlusion-induced Sprague-Dawley rat model of ischemia-reperfusion injury assessed as reduction in cerebral infarct volume at 100 mg/kg by TTC staining based microscopic analysis relative to control; assay type: functional; design: scale not given: the % may be the effect or the level left
Method in brief: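 Rats: left MCA blocked by monofilament via internal carotid under chloral hydrate (300 mg/kg i.p.), 2 h occlusion, 24 h reperfusion. Groups sham, vehicle, compound 100 mg/kg, nimodipine 1 mg/kg given orally beforehand. Brains cut in 2 mm coronal slices, TTC-stained; unstained area as percent of whole brain area; n = 6.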

SMILES: CC1(C)CC[C@]2(C(=O)n3cnc(-c4cccnc4)c3)CC[C@]3(C)[C@H](C(=O)C=C4[C@@]5(C)C=C(C#N)C(=O)C(C)(C)[C@@H]5CC[C@]43C)[C@@H]2C1
- inhibition [1]: Active
- survival at 20 mg/kg (Mus musculus [2]): 100%
- Activity (Mus musculus [3]): Active
- Activity (Mus musculus [4]): Active
- Activity (Rattus norvegicus): 22.8%
